In ChEMBL document CHEMBL1149392, “PTP-1B inhibitors: cyclopenta[d][1,2]-oxazine derivatives” (Bioorg Med Chem Lett, 2006):
The source made the active and inactive calls. The rule behind the calls is not given here.

Columns and labels:
[1] = target: T1, Tyrosine-protein phosphatase non-receptor type 1 (Homo sapiens) (UniProt P18031); test: Inhibitory activity against recombinant human PTP1B at 10 uM
T1 sequence (whole entry): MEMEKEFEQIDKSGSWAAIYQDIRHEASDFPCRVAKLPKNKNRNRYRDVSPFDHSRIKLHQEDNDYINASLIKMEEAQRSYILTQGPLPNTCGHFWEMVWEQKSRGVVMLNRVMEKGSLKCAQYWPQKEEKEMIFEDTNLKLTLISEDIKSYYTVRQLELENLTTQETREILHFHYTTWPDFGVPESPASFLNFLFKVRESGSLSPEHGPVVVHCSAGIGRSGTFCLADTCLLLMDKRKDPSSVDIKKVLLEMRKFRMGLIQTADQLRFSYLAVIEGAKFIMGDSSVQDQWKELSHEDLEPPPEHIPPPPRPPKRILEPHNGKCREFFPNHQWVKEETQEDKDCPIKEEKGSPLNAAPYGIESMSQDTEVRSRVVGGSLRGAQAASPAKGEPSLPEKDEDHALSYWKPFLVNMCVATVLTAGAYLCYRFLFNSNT

[2] = target: T2, Tyrosine-protein phosphatase non-receptor type 1 (Homo sapiens, UniProt P18031); test: Inhibitory activity against recombinant human PTP1B
T2 sequence (P18031 whole entry): T1 sequence (whole entry)
Procedure, shortened: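 Recombinant human PTP-1B (0.1 μg) incubated with 20 μM fluorescein diphosphate and compound in 30 mM Tris, 75 mM NaCl, 0.67 mM EDTA, 1 mM DTT, pH 8.0, for 1 h at room temperature. Product fluorescein monophosphate read by fluorescence (ex 485 nm, em 538 nm). IC50 reported.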

[3] = target: Dual specificity protein phosphatase 3 (Homo sapiens, UniProt P51452); test: Inhibitory activity against VH1-related phosphatase VHR at 10 uM
Sequence of Dual specificity protein phosphatase 3 (P51452 whole entry, looked up): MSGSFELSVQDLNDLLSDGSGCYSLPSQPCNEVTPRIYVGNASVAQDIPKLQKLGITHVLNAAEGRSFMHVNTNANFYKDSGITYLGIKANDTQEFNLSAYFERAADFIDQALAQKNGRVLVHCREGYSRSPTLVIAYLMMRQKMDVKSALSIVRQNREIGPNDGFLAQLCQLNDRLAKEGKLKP
Procedure, shortened: (§1)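 Phosphatase selectivity panel using fluorescein diphosphate substrate at 20 μM, the same level as in the PTP-1B assay. Compound tested at a single concentration of 10 μM; percent inhibition of enzyme activity reported.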

[4] = target: T3, M-phase inducer phosphatase 2 (Homo sapiens) (UniProt P30305); test: Inhibitory activity against cdc25B phosphatase at 10 uM; procedure, shortened: as §1
T3 sequence (whole entry): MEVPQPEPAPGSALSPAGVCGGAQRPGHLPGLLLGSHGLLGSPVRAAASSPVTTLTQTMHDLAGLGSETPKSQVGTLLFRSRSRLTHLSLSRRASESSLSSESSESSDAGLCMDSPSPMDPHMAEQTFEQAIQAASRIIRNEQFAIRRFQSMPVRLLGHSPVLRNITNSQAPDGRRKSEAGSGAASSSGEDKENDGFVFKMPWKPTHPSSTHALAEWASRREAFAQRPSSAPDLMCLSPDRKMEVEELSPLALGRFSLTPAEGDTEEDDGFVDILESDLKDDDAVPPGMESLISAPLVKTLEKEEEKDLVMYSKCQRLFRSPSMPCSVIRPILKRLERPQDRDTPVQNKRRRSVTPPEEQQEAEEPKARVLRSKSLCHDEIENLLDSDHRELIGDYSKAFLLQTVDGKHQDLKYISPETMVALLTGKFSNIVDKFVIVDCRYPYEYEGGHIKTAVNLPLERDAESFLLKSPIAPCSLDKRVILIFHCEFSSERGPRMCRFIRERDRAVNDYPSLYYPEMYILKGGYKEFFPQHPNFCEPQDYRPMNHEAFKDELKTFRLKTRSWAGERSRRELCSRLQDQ

[5] = target: T4, Receptor-type tyrosine-protein phosphatase C (Homo sapiens) (UniProt P08575); test: Inhibitory activity against CD45 phosphatase at 10 uM; procedure, shortened: as §1
T4 sequence (whole entry): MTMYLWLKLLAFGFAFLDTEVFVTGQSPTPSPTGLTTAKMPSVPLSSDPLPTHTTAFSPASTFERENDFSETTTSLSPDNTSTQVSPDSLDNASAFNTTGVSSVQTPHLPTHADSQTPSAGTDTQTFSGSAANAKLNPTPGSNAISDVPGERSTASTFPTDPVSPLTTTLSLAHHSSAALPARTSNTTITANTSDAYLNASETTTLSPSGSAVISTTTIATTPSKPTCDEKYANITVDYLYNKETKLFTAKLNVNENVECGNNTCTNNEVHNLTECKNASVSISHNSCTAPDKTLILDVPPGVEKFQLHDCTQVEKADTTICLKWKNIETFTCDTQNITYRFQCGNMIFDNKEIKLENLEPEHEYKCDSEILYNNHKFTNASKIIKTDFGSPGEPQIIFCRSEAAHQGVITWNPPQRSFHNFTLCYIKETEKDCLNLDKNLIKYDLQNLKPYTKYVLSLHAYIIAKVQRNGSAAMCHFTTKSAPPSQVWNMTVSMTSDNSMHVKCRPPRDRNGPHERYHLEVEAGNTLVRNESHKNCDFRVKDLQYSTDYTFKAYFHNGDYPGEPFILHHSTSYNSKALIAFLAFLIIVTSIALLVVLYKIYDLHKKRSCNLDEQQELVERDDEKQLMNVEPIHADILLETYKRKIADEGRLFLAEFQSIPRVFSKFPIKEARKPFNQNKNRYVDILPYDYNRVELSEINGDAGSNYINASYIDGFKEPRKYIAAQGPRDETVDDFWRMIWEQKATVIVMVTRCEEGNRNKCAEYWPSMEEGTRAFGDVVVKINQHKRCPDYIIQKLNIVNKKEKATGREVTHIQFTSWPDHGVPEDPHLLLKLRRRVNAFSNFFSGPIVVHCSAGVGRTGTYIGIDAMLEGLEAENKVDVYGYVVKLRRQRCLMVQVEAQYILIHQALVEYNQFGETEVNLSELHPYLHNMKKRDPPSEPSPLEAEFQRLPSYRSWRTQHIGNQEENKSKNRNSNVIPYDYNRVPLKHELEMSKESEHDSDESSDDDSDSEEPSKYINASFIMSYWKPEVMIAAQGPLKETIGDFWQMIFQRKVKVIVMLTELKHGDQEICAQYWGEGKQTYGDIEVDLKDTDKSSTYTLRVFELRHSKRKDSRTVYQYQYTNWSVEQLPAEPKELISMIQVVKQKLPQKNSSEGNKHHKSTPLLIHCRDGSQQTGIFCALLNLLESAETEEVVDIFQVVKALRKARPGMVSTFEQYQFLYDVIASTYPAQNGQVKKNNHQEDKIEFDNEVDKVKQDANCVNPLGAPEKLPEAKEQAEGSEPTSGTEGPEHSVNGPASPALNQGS

[6] = target: Serine/threonine-protein phosphatase PP1-gamma catalytic subunit (Homo sapiens, UniProt P36873); test: Inhibitory activity against Protein phosphatase 1 at 10 uM; procedure, shortened: as §1
Sequence of Serine/threonine-protein phosphatase PP1-gamma catalytic subunit (P36873 2-323 limits assumed): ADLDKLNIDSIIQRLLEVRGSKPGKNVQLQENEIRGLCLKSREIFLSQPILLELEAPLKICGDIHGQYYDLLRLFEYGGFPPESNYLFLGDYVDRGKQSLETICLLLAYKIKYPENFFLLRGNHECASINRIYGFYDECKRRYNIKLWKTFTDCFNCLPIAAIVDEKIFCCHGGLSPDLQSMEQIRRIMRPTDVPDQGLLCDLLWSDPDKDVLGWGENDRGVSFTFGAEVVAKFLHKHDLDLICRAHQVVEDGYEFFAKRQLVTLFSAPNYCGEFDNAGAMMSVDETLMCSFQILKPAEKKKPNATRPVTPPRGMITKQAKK

[7] = target: Tyrosine-protein phosphatase YopH (Yersinia enterocolitica) (UniProt P15273); test: Inhibitory activity against YOP protein tyrosine phosphatase at 10 uM
Sequence of Tyrosine-protein phosphatase YopH (Yersinia enterocolitica) (P15273 whole entry): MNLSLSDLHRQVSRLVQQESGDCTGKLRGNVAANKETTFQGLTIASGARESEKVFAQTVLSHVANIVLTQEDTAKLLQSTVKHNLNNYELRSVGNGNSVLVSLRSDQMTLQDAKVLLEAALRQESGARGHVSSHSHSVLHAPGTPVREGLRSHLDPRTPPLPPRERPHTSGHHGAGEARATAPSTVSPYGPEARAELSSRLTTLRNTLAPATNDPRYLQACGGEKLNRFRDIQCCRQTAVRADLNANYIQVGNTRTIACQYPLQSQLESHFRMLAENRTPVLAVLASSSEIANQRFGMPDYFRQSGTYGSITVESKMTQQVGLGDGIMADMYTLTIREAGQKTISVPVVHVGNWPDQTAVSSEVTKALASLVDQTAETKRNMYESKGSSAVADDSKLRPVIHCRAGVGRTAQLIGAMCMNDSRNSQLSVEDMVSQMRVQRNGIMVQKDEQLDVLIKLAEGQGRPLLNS
Procedure, shortened: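 Yop phosphatase tested in the nine-phosphatase selectivity panel with 20 μM fluorescein diphosphate as substrate. Inhibitor tested at a single concentration of 10 μM; the value is % inhibition.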

[8] = target: T5, M-phase inducer phosphatase 1 (Homo sapiens) (UniProt P30304); test: Inhibitory activity against cdc25A phosphatase at 10 uM; procedure, shortened: as §1
T5 sequence (whole entry): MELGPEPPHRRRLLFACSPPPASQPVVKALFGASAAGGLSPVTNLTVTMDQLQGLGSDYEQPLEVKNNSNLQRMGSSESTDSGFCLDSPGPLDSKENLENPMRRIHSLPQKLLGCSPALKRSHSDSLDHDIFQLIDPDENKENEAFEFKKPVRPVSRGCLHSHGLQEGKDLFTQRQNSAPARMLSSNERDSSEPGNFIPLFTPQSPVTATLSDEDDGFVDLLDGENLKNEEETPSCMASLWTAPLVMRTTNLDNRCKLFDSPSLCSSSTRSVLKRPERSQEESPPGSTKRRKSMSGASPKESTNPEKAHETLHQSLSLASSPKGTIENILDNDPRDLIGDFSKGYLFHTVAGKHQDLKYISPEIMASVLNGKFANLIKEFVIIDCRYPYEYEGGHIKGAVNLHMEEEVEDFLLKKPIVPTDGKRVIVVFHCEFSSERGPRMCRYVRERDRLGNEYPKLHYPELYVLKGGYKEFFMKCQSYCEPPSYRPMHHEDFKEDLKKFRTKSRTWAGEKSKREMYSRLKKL

[9] = target: Receptor-type tyrosine-protein phosphatase F (Homo sapiens, UniProt P10586); test: Inhibitory activity against LAR protein tyrosine phosphatase at 10 uM; procedure, shortened: as §1
Sequence of Receptor-type tyrosine-protein phosphatase F (P10586 whole entry): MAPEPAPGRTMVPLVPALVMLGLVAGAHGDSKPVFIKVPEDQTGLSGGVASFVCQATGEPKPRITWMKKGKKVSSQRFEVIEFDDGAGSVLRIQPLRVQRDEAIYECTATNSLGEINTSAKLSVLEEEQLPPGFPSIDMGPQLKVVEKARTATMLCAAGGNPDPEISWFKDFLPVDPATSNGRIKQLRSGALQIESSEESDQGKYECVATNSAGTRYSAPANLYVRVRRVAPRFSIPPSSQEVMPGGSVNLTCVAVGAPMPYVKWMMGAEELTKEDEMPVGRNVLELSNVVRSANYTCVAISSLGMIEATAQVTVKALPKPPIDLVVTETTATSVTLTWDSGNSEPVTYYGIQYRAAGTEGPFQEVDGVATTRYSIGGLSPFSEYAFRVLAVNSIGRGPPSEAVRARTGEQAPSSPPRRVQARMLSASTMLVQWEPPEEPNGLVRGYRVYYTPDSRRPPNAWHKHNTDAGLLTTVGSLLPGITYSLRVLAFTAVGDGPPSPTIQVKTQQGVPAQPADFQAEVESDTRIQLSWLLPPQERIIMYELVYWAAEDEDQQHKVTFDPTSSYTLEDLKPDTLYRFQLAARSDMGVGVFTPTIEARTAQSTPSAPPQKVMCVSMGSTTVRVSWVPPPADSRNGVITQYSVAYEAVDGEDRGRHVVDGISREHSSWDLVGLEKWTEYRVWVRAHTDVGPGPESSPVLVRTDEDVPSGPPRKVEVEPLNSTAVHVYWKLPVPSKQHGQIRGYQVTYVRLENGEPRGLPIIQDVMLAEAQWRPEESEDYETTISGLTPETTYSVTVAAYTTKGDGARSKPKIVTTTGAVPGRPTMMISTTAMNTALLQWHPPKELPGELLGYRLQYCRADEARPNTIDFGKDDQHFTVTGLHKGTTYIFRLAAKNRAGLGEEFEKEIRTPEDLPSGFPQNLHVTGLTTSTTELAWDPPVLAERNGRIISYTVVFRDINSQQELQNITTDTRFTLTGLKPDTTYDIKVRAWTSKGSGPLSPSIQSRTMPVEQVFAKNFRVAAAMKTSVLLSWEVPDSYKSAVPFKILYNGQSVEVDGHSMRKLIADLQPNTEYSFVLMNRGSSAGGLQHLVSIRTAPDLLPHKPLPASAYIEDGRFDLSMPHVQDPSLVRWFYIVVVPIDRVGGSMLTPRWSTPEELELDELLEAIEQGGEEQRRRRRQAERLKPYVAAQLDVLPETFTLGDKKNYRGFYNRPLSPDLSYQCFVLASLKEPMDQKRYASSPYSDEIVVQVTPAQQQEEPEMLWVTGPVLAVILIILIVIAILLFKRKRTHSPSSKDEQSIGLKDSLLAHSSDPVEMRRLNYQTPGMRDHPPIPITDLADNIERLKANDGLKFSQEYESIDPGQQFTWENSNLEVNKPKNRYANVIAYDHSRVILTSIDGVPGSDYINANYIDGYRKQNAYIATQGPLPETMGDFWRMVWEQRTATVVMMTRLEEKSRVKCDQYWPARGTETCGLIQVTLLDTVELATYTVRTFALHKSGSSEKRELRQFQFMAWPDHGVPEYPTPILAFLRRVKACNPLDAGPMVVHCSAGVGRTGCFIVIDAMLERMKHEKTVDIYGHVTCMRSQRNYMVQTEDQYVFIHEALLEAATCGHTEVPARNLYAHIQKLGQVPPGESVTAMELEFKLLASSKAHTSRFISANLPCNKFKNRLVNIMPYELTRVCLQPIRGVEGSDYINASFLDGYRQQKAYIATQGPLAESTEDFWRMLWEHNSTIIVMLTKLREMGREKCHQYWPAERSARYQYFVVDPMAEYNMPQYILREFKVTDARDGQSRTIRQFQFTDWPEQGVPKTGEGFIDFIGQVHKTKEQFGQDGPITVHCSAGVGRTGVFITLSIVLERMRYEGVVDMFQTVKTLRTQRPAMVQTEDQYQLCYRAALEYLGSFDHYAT

[10] = Inhibitory activity against protein phosphatase type 2A at 10 uM; procedure, shortened: as §1

| SMILES | inhibition [1] | other results |
| --- | --- | --- |
| CCCCCCCCCCCCCCC(=O)c1ccc2c(-c3ccc(OCC(=O)O)cc3)nocc1-2 | 101% | IC50 [2]: 0.27 µM |
| COc1ccc(C(=O)c2ccc3c(-c4ccc(O[C@@H](Cc5ccccc5)C(=O)O)cc4)nocc2-3)cc1 | 80.1% | inhibition [3]: -6.83%; IC50 [2]: 7.82 µM; inhibition [4]: 89.7%; inhibition [5]: 95.7%; inhibition [6]: 63.5%; inhibition [7]: 96.8%; inhibition [8]: 10.3%; inhibition [9]: 17.3% |
| O=C(O)COc1ccc(-c2nocc3c(C(=O)c4ccccc4F)ccc2-3)cc1 | 11.9% |  |
| O=C(O)COc1ccc(-c2nocc3c(C(=O)c4ccco4)ccc2-3)cc1 | inactive |  |
| N#Cc1cccc(C(=O)c2ccc3c(-c4ccc(OCC(=O)O)cc4)nocc2-3)c1 | inactive |  |
| COCCNCc1ccc(C(=O)c2ccc3c(-c4ccc(OCC(=O)O)cc4)nocc2-3)cc1 | 10.2% |  |
| COc1ccc(C(=O)c2ccc3c(-c4ccc(OCC(=O)O)cc4)noc(C)c2-3)cc1 | inactive |  |
| O=C(c1ccc2c(-c3ccc(OC(CCO)C(=O)O)cc3)nocc1-2)C1CCCC1 (configuration not stated) | inactive |  |
| COc1ccc(O)c(CC(=O)c2ccc3c(-c4ccc(OCC(=O)O)cc4)nocc2-3)c1 | 48.7% |  |
| O=C(O)COc1ccc(-c2nocc3c(C(=O)C4CCCC4)ccc2-3)cc1 | 15.7% |  |
| CCOC(=O)COc1ccc(-c2nocc3cccc2-3)cc1 | 2.1% |  |
| O=C(O)COc1ccc(-c2nocc3c(C(=O)CCC4CCCC4)ccc2-3)cc1 | 42.4% |  |
| O=C(O)COc1ccc(-c2nocc3c(C(=O)c4ccc(Cl)cc4Cl)ccc2-3)cc1 | 38% |  |
| O=C(O)COc1ccc(-c2nocc3c(C(=O)c4cccc(C(F)(F)F)c4)ccc2-3)cc1 | 68.9% | IC50 [2]: 7.55 µM |
| Oc1ccc(-c2nocc3cccc2-3)cc1 | 18.5% |  |
| O=C(O)COc1ccc(-c2nocc3cccc2-3)cc1 | 27.4% |  |
| COc1cccc(C(=O)c2ccc3c(-c4ccc(OCC(=O)O)cc4)nocc2-3)c1 | 87.4% | IC50 [2]: 1.96 µM |

| SMILES | inhibition [1] | other results |
| --- | --- | --- |
| COc1ccc(C(=O)c2ccc3c(-c4ccc(OCC(=O)NCN5CCOCC5)cc4)nocc2-3)cc1 | inactive |  |
| COc1ccccc1C(=O)c1ccc2c(-c3ccc(OCC(=O)O)cc3)nocc1-2 | 3.8% |  |
| CCOC(=O)/C=C/c1ccc2c(-c3ccc(OCC(=O)O)cc3)nocc1-2 | inactive |  |
| O=C(O)COc1ccc(-c2noc(-c3ccccc3)c3cccc2-3)cc1 | 1.1% |  |
| COc1ccc(C(=O)c2ccc3c(-c4ccc(OCC(=O)N5CCN(Cc6ccccc6)CC5)cc4)nocc2-3)cc1 | 68.8% | IC50 [2]: 5.48 µM |
| COc1ccc(C(=O)c2ccc3c(-c4ccc(OC)cc4)nocc2-3)cc1 | 32% |  |
| COc1ccc(C(=O)c2ccc3c(-c4ccc(OC(C(=O)O)C(=O)O)cc4)nocc2-3)cc1 | 3.3% |  |
| Cc1onc(-c2ccc(OCC(=O)O)cc2)c2cccc1-2 | inactive |  |
| COc1ccc(C(=O)c2ccc3c(-c4cc(Br)c(OCC(=O)O)c(Br)c4)nocc2-3)cc1 | 101% | inhibition [3]: 53.4%; IC50 [2]: 1.64 µM; inhibition [4]: 100%; inhibition [10]: 41.8%; inhibition [5]: 100%; inhibition [6]: 106%; inhibition [7]: 101%; inhibition [8]: 40.5%; inhibition [9]: 57.7% |
| O=C(c1ccc2c(-c3ccc(OC(C(=O)O)C(=O)O)cc3)nocc1-2)C1CCCC1 | 76.7% | IC50 [2]: 8.19 µM |
| COc1ccc(-c2nocc3c(C(=O)c4ccc(Cl)cc4Cl)ccc2-3)cc1 | 101% | IC50 [2]: 3.4 µM |
| COc1ccc(CC(=O)c2ccc3c(-c4ccc(OCC(=O)O)cc4)nocc2-3)cc1 | 85.5% | IC50 [2]: 5.63 µM |
| COc1ccc(C(=O)c2ccc3c(-c4ccc(OCC(=O)NCCO)cc4)nocc2-3)cc1 | inactive |  |
| COc1ccc(-c2nocc3cccc2-3)cc1 | 3% |  |
| CC(=O)c1ccc2c(-c3ccc(OCC(=O)O)cc3)nocc1-2 | inactive |  |
| O=C(O)COc1ccc(-c2nocc3c(C(=O)c4ccc(Cl)cc4)ccc2-3)cc1 | 14.3% |  |
